The sample as a whole holds a higher share of hits than the screen did.
bCat KO growth: beta-catenin-lacking colon tumor cell growth suppression. HCT116 beta-catenin knockout viability, CellTiter-Glo, 60 h; stronger effect = lower value. viability, % at 10 µM. actives 1.5% (n = 140,000);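 active = viability at or under a set limit, the compound median less 4 SD, cut at about 6% in these data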;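 also: 0% = Hyamine 1622 control at 20 µM and 100% = untreated cell control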
Fibroblast inh: blocks proliferation of human lung fibroblasts; LL 47 human lung fibroblast viability, ATP luminescence; stronger effect = lower value; viability, % at 10 µM; actives 1.1% (n = 85,000);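 active = viability at or below 50% in the single dose screen; inactive = viability above 50%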;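 also: compound exposure lasted 72 h before the ATP readout; 100% = median luminescence of untreated cell-only wells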
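Test system: LL 47 human lung fibroblasts / Quantity: 1,150 cells in each well / Medium: IMEM growth medium with 15% fetal bovine serum / Incubation: 72 h compound exposure at 37 °C after overnight plating / Detection: CellTiter-Glo luminescence measuring cellular ATP / Read-out: % viability versus median cells-only luminescence / Benchmarks: cell-only wells, no compound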
H69AR growth 86K: growth inhibitors of human H69AR lung tumor cells. H69AR lung tumor viability, ATP luminescence, 72 h; stronger effect = lower value. viability, % at 10 µM. actives 6% (n = 85,000). AID 598;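 active = viability at or below 40%; inactive = viability above 40%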;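 also: multidrug resistant small cell line overexpressing MRP-1 efflux transporter; 100% = mean luminescence of untreated control wells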
Pyk2 oligo antag: blocks oligomerization of human Pyk2 in cells; z-score (the deposit names both 25 µM and 10 µM); actives 0.83% (n = 99,000); Q14289; Q293 cells, Pyk2 FERM NanoBiT luminescence; stronger effect = lower value;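 active = Z-score of -3 or lower, scaled per plate to the spread of control and sample wells; inactive = z-score above -3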;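 also: negative z-score means lost luminescence so less FERM oligomerization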
HUVEC inhibit: blocks proliferation of human endothelial cells; AID 648; viability, % at 10 µM (by protocol); actives 1.1% (n = 86,000); HUVEC proliferation, CellTiter-Glo luminescence, 72 h; stronger effect = lower value;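 active = viability at or below 30%; inactive = viability above 30%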;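 also: 100% = median luminescence of DMSO-only cell control wells on each plate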
HCT116 PTEN-null: PTEN-deleted cell growth suppression; actives 1.2% (n = 140,000); AID 827; HCT116 PTEN-null viability, CellTiter-Glo, 60 h; stronger effect = lower value; viability, % at 10 µM;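 active = viability at or below a set limit, 4 SD under the median of all tested compounds, cut at about 3.7% in these data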;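 also: PTEN knockout HCT116 line with beta catenin targeted HCT116 as companion control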
Starred values were filed as active, the others as inactive; x = no result shown.

SMILES | bCat KO growth | Fibroblast inh | H69AR growth 86K | Pyk2 oligo antag | HUVEC inhibit | HCT116 PTEN-null
O=c1c2ccccc2c(C=Nc2cccc(O)c2)c(O)n1-c1ccc2c(c1)OCO2 | 3.7* | x | x | -2 | x | 9
O=C(N/N=C/C=C\c1ccccc1[N+](=O)[O-])c1cccs1 | 76 | x | x | x | x | 79
C=C(C)CNC(=S)NNC(=O)c1ccc(Br)cc1 | 85 | x | x | x | x | 90
Cc1cnc(C(=O)Nc2cccc3cccnc23)cn1 | 17 | 43* | 3.6* | 1.3 | 5.1* | 10
O=C(Nc1cccc(C(F)(F)F)c1)Nc1ccc(N2CCCC2)c(S(=O)(=O)Nc2ccccc2Cl)c1 | 1.5* | x | x | x | x | 1.5*
C=CCn1c(SCC(O)Cn2c3ccccc3c3ccccc32)nnc1-c1ccco1 (stereo not drawn) | 86 | 87 | 26* | -1.7 | 62 | 78
Cc1ccc(NC(=O)CSc2nnc([C@@H]3CCCN3C(=O)OC(C)(C)C)o2)c(C)c1 | 99 | 103 | 35* | 1.4 | 99 | 105
O=[N+]([O-])c1cc(-c2ncccn2)c([N+](=O)[O-])s1 | 2.2* | x | x | x | x | 7
O=C(Cn1c(CN2CCCCC2)nc2ccccc2c1=O)Nc1ccccc1 | 91 | 91 | 93 | -0.48 | 89 | 90
CCCSc1nc2c(cnn2-c2ccc(C)cc2)c(=O)[nH]1 | 70 | 91 | 13* | x | 11* | 53
COC(=O)c1c(C)n(-c2ccc(OC)cc2)c2ccc(O)cc12 | 91 | 79 | 18* | -2.7 | 18* | 43
CC(=O)c1c(C)[nH]c(C(=O)CSc2nnc(-c3cccs3)n2Cc2ccccc2)c1C | 85 | x | x | -1.2 | x | 82
CCN1CCN(C(=S)Nc2cccc([N+](=O)[O-])c2)CC1 | 90 | x | x | x | x | 88
COc1cccc(-c2nc(C(N)=O)c3[nH]c(=O)n(-c4cccc(Cl)c4)c3n2)c1OC | 68 | 97 | 64 | x | 97 | 75
Cc1cc[n+]2cc(-c3cccc([N+](=O)[O-])c3)c(-c3cccc([N+](=O)[O-])c3)cc2c1 | 91 | x | x | x | x | 92
OCCN1CCN(C(c2cccs2)c2ccc3cccnc3c2O)CC1 (stereo not drawn) | 14 | 58 | 40 | x | 57 | 10
CCOC(=O)c1c(/N=C/C2=C(O)CC(C)(C)CC2=O)sc(C)c1C | 98 | x | x | x | x | 99
CCOC(=O)c1cnn(-c2nc(C)nc3sc4c(c23)CCC4)c1N | x | 81 | 106 | x | 68 | x
O=C(c1cccc(S(=O)(=O)N2CCc3ccccc3C2)c1)N1CCN(c2ccc(O)cc2)CC1 | 69 | x | x | x | x | 64
CCOC(=O)C(C(C)=O)C(c1ccc(OCCC(C)C)cc1)C(C(C)=O)C(=O)OCC (stereo not drawn) | 74 | 90 | 80 | 0.59 | 103 | 73
COc1ccc(-n2cc(-c3ccccc3)c3c(N4CCN(CCO)CC4)ncnc32)cc1 | 33 | 74 | 58 | -1.6 | 30* | 18
Cc1cc2c(c(=O)n1Cc1cccnc1)C(c1cccs1)C(C#N)=C(N)O2 (stereo not drawn) | 107 | 97 | 32* | -0.99 | 92 | 94
CC(C)OC(=O)Cn1cnc2ccc(Br)cc2c1=O | 82 | 87 | 90 | 0.21 | 93 | 81
O=C1/C(=C/c2cccnc2)Oc2cc(OS(=O)(=O)c3ccccc3)ccc21 | 81 | 105 | 3.4* | -2.6 | 91 | 71
CC1=CC(=NOC(=O)c2cccc([N+](=O)[O-])c2)C=C(C)C1=O | 9 | 91 | 74 | -0.01 | 96 | 27
SMILES | bCat KO growth | Fibroblast inh | H69AR growth 86K | Pyk2 oligo antag | HUVEC inhibit | HCT116 PTEN-null
O=C(C1=C(c2ccccc2)C(=O)c2ccccc2C1=O)c1ccccc1 | 1.5* | x | x | x | x | 1.5*
CC1=CN2C(=NC(=O)CC2(C)C(=O)N(CC(=O)NC2CCCC2)c2ccccc2C)C=C1 (stereo not drawn) | 98 | 100 | 110 | -0.46 | 97 | 96
Cc1ccc(-c2nnc(SCC(=O)Nc3ccccc3F)o2)cc1 | 38 | 49* | 64 | x | 70 | 42
O=S(=O)(Nc1cccc2nsnc12)c1ccccc1 | 91 | 101 | 97 | 1.8 | 83 | 100
Cc1ccccc1OCc1nc2ccccc2c(=O)n1/N=C/c1cn[nH]c1-c1ccc(Br)cc1 | 19 | x | x | x | x | 2.7*
CC(=O)C1=C(C)NC(SCC(=O)c2ccc(-c3ccccc3)cc2)=C(C#N)C1c1cccnc1 (stereo not drawn) | 21 | 77 | 6.2* | x | 59 | 18
Cc1ccc(OCCOc2ccc(Br)cc2)c([N+](=O)[O-])n1 | 93 | x | x | x | x | 83
C=CCn1c(SCC(=O)Nc2sccc2C(N)=O)nc2ccccc2c1=O | 76 | 88 | 31* | -2.6 | 59 | 76
O=C(Nc1ncnc2c1ncn2C1OC(COC(=O)c2ccccc2)C(F)C1O)c1ccccc1 (stereo not drawn) | 91 | 98 | 95 | -0.18 | 88 | 99
CC(C)NC(=O)C1(c2ccccc2)CC1(Cl)Cl (stereo not drawn) | 86 | x | x | x | x | 95
CCN(CC)CCOC(=O)c1ccc(NC(=O)C(C)NC(=O)C23CC4CC(CC(C4)C2)C3)cc1 (stereo not drawn) | 97 | x | x | 0.62 | x | 106
COc1ccc(-n2c(C)cc(/C=N/Nc3nnc(C)n3N)c2C)cc1 | 91 | x | x | x | x | 80
CN(C)CCCN1c2ccccc2CCc2ccc(Cl)cc21 | 1.7* | 64 | 96 | x | 59 | 1.6*
CC1C/C(=C\c2cccnc2)C(=O)/C(=C/c2cccnc2)C1 (stereo not drawn) | 2.7* | x | x | x | x | 2.1*
Cc1c(CC(C)C)nc(N)c(C#N)c1-c1ccccc1 | 70 | 92 | 24* | -1.3 | 84 | 70
CCC(C)n1c(=O)c(C(=O)Nc2ccccc2S(N)(=O)=O)c(O)c2ccccc21 (stereo not drawn) | 9 | 102 | 27* | -1.3 | 69 | 5
CCCCn1c(SCC(=O)Nc2sc3c(c2C(N)=O)CCC3)nnc1-c1ccccc1 | x | 94 | 25* | 0.63 | 78 | x
COc1ccc(C(CCNCc2ccc(F)cc2)c2ccc(F)cc2)cc1 (stereo not drawn) | 1.2* | x | x | x | x | 1.2*
C=CCn1c(SCC(=O)N2CC(=O)Nc3ccccc32)nc2scc(-c3ccccc3)c2c1=O | 55 | 99 | 26* | -2.4 | 74 | 52
COc1ccc(C2(O)CC3CCC(C2)N3c2nc(C)cc(C)c2C#N)cc1 (stereo not drawn) | 88 | 93 | 31* | -3* | 90 | 75
O=C(N/N=C/c1ccc(Br)s1)c1ccccc1[N+](=O)[O-] | 75 | x | x | -2.4 | x | 87
CNC(=O)COC(=O)c1cc(NC(=O)c2ccco2)c(OC)c(OC)c1 | 86 | x | x | 0.64 | x | 99
O=C1C2C3C=CC(C3)C2C(=O)N1c1cccc(-c2nc3ccccc3o2)c1 (stereo not drawn) | 90 | 110 | 99 | -0.95 | 99 | 101
Cc1c(O)c2c3c(cccc3c1O)C(=O)N(c1ccccc1)C2=O | 89 | x | x | 0.65 | x | 93

Screening data deposited in PubChem BioAssay by several laboratories.
